We go through ten compounds from ChEMBL document CHEMBL4480394, “Benzimidazolone-based selective σ2 receptor ligands: Synthesis and pharmacological evaluation” (Eur J Med Chem, 2019).

Assay [1] deals with Sigma non-opioid intracellular receptor 1 (Rattus norvegicus, UniProt Q9R0C9). Description: Displacement of [3H](+)-pentazocine from sigma1 receptor in rat brain membranes after 120 mins by radioligand binding assay. The format is cell membranes.
Assay [2] has as its target Sodium-dependent dopamine transporter (Rattus norvegicus, UniProt P23977). Description: Displacement of [3H]WIN 35428 from dopamine transporter in rat striatal membranes after 120 mins by radioligand binding assay. The format is cell membranes, Striatum, Membrane.
Assay [3] concerns the target T1, Sigma intracellular receptor 2 (Rattus norvegicus, UniProt Q5U3Y7).
T1 sequence (Q5U3Y7 whole entry): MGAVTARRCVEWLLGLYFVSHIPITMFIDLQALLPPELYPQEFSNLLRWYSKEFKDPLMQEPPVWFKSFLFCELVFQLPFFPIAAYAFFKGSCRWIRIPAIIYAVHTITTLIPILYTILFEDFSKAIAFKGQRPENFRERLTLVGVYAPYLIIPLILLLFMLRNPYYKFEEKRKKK
Briefly: Displacement of [3H]-DTG from sigma2 receptor in rat brain membranes after 120 mins in presence of (+)-pentazocine by radioligand binding assay. The assay is classed as cell membranes.

For assay [4], the target named is Sodium-dependent serotonin transporter (Rattus norvegicus, UniProt P31652). Description: Displacement of [3H]paroxetine from serotonin transporter in rat brainstem membranes after 120 mins by radioligand binding assay. The assay is classed as cell membranes. The method, boiled down: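 Rat brainstem membranes, 0.2 nM [3H]paroxetine; nonspecific with 1.5 µM imipramine. Ice-cold buffer stop, glass-fiber filtration, Cheng-Prusoff Ki; triplicate, mean ± SEM.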

A short description of assay [5]: Displacement of [3H]nisoxetine from norepinephrine transporter in rat cerebral cortex membranes after 120 mins by radioligand binding assay. The assay is classed as cell membranes, Membrane.
For assay [6], the target named is Glutamate NMDA receptor. Description: Displacement of [3H]TCP from NMDA receptor in rat brain membranes after 120 mins by radioligand binding assay. The format is cell membranes. Put shortly:
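PCP site of NMDA receptor in rat brain minus cerebellum membranes, 5 nM [3H]TCP; nonspecific with 10 µM cyclazocine.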

The species entered for assay [7] is Rattus norvegicus. Description: Selectivity ratio of Ki for sigma1 receptor in rat brain membranes to Ki for sigma2 receptor in rat brain membranes. The assay is classed as cell membranes.
The target of assay [8] is 5-hydroxytryptamine receptor 2A (Rattus norvegicus, UniProt P14842). Description: Displacement of [3H]ketanserin from 5-HT2 receptor in rat brain membranes after 120 mins by radioligand binding assay. The assay is classed as cell membranes. The method, boiled down:
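5-HT2 site in rat brain (minus cerebellum) membranes labeled with 2 nM [3H]ketanserin; 1 µM mianserin nonspecific. Glass-fiber filtration, Ki by Cheng-Prusoff; triplicate, mean ± SEM.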

Assay [9] concerns the target Opioid receptor (Rattus norvegicus, UniProt P33533+P34975+P33535). Description: Displacement of [3H]bremazocine from opioid receptor in rat brain membranes after 120 mins by radioligand binding assay. The assay is classed as cell membranes.
For assay [10], the target named is D(2) dopamine receptor (Rattus norvegicus, UniProt P61169). Briefly: Displacement of [3H](-)-sulpiride from dopamine D2 receptor in rat brain membranes after 120 mins by radioligand binding assay. The assay is classed as cell membranes.
Assay [11] is filed under the species Rattus norvegicus. Description: Selectivity ratio of Ki for 5-HT2 receptor in rat brain membranes to Ki for sigma2 receptor in rat brain membranes. The assay is classed as cell membranes.
Assay [12] concerns Mus musculus. Description: Anticonvulsant activity in ip dosed Swiss Webster mouse assessed as reduction in cocaine-induced convulsion pretreated for 15 mins followed by cocaine-challenge and measured for 30 mins. The assay is classed as functional, organism-based.

A value given as a limit tells only on which side of the number the result lay.

Sigma non-opioid intracellular receptor 1, sequence (Q9R0C9 whole entry): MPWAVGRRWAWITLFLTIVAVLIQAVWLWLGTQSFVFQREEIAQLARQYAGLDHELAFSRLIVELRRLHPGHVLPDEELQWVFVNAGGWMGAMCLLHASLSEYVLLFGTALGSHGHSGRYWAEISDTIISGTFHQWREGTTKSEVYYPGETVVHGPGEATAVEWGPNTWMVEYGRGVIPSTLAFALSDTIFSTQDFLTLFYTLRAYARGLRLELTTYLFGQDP
5-hydroxytryptamine receptor 2A, sequence (P14842 whole entry): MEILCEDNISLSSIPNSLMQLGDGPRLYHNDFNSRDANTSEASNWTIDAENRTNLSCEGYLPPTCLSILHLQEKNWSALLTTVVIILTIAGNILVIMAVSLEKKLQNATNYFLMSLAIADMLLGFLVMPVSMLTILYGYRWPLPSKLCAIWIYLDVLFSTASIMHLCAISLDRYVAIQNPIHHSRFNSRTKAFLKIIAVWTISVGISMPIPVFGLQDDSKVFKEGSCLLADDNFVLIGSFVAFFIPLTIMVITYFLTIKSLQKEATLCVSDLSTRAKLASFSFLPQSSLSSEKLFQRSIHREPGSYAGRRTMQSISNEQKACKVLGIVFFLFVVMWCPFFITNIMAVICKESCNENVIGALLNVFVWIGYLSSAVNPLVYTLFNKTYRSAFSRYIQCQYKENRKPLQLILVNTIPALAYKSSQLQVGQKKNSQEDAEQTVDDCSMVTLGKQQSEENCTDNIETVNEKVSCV
Sodium-dependent dopamine transporter, sequence (P23977 whole entry): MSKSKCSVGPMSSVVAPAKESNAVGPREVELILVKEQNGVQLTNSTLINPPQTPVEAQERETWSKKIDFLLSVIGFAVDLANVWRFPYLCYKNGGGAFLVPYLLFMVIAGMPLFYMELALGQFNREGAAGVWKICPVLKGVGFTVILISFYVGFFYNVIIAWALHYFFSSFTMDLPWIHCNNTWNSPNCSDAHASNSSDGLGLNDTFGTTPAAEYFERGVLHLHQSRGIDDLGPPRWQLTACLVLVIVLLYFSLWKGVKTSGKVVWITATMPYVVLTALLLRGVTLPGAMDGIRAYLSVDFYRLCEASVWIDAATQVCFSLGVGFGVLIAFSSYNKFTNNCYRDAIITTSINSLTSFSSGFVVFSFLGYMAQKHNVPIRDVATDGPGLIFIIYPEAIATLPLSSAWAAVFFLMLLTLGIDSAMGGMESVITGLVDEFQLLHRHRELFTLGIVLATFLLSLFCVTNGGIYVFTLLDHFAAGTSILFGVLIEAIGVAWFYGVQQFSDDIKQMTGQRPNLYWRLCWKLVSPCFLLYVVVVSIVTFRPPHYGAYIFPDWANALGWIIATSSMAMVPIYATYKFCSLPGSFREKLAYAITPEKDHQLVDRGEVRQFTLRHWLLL
D(2) dopamine receptor, sequence (P61169 whole entry): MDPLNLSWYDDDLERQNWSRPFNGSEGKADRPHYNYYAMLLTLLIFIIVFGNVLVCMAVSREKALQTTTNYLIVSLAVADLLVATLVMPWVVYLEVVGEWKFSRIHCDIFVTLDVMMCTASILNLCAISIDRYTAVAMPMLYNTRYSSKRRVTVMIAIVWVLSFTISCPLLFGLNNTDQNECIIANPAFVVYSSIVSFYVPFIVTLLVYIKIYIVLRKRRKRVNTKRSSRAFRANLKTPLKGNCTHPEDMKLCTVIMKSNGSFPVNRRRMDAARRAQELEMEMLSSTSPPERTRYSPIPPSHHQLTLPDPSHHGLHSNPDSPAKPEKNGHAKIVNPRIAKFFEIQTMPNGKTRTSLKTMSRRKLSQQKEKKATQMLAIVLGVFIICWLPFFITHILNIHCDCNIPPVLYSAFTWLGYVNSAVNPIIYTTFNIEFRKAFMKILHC
Sodium-dependent serotonin transporter, sequence (P31652 whole entry): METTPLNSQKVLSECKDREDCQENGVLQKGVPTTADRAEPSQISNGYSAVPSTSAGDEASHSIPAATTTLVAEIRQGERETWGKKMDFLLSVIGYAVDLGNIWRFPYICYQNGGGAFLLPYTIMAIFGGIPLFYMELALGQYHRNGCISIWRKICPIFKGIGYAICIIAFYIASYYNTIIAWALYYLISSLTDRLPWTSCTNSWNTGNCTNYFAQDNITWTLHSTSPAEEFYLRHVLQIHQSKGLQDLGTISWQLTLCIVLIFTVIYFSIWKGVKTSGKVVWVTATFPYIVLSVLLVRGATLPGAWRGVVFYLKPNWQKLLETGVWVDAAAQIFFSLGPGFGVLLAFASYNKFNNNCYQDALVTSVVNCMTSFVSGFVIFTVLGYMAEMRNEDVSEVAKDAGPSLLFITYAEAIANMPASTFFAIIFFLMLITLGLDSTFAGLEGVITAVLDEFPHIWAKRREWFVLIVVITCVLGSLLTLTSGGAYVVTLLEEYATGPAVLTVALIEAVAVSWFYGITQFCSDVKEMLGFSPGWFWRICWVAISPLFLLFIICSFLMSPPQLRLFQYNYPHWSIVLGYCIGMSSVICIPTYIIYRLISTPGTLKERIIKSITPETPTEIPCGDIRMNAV

For `CCCCCn1c(=O)n(CCCCN2CCN(c3ccc(F)cc3)CC2)c2ccccc21`, the Ki was 2270 nM in [1]; greater than 1000 nM in [2]; 4.27 nM in assay [3]; 446 nM in assay [4]; greater than 10000 nM in assay [5]; greater than 10000 nM in assay [6]. In addition, the Ki was 250 nM in assay [8], greater than 10000 nM in [9] and greater than 1000 nM in [10]. Moreover, the Ratio Ki in assay [7] is 532.

Turning to `Cn1c(=O)n(CCCCN2CCN(c3ccc(F)cc3)CC2)c2ccccc21`, the Ki in assay [3] came to 2.05 nM.

As to `CC(=O)c1ccc2c(c1)[nH]c(=O)n2CCCCN1CCN(c2ccc(F)cc2)CC1`, the figures for the Ki in assay [1] and in assay [3] were 166 nM and 28.5 nM, respectively. Besides, the Ratio Ki in assay [7] is 5.8.

Consider `CCCn1c(=O)n(CCCCN2CCN(c3ccc(F)cc3)CC2)c2ccccc21`, for which the Ki in assay [1] was 752 nM; in assay [2], greater than 1000 nM; in [3], 0.66 nM; in [4], greater than 1000 nM; in assay [5], greater than 10000 nM; in assay [6], greater than 10000 nM. Further, the Ki is 54.7 nM in assay [8], greater than 10000 nM in [9] and greater than 10000 nM in [10]. The Ratio Ki in [11] was 83; in [7] it was 1140. Also, the Activity entry in assay [12] was “Dose-dependent effect”.

As for `CCCCCCCCCCn1c(=O)n(CCCCN2CCN(c3ccc(F)cc3)CC2)c2ccccc21`, the inhibitory constant (Ki) in [1] stood at 724 nM; in assay [3], 4.55 nM. Further, in [7], the Ratio Ki came to 159.

Take `CCCCCn1c(=O)n(CCCCN2CCN(c3ccc(F)cc3)CC2)c2ccc(C(C)=O)cc21`: the Ki in assay [1] was 299 nM; in assay [3], 2.15 nM. The Ratio Ki in [7] came to 139.

Take `CCCCCCCCCCn1c(=O)n(CCCCN2CCN(c3ccc(F)cc3)CC2)c2ccc(C(C)=O)cc21`: the figures for the Ki in assay [1] and in [3] were 988 nM and 32.5 nM, respectively. In [7], the Ratio Ki is 30.4.

As to `CC(=O)c1ccc2c(c1)n(C)c(=O)n2CCCCN1CCN(c2ccc(F)cc2)CC1`, the Ki in assay [1] turned out to be 72.3 nM; in assay [3], 7.6 nM. The Ratio Ki in assay [7] was 9.5.

As to `O=c1[nH]c2ccccc2n1CCCCN1CCN(c2ccc(F)cc2)CC1`, the Ki in [1] was 144 nM; in assay [3], 18.4 nM.

With `CCCn1c(=O)n(CCCCN2CCN(c3ccc(F)cc3)CC2)c2ccc(C(C)=O)cc21`, the Ki in assay [1] came out at 273 nM; in [3], 1.81 nM. For the same compound, in assay [7], the Ratio Ki was determined as 151.
